High-throughput results deposited in PubChem BioAssay by Broad Institute.
Cneo AK release: causes C. neoformans cell lysis. lysis activity, % at 15 µM. hit rate 0.2% among 360,000. adenylate kinase release luminescence, 4 h; normalised: neutral wells 0, clomiphene wells 100. AID 651654;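 active = mean lysis activity across replicates of at least 80%, whatever share of replicates individually reach that level; inactive = mean lysis activity below 80%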
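Assay system: log-phase C. neoformans yeast / Quantity: yeast cell density of 5 × 10^6 cells/mL / Medium: fresh YPD growth medium / Compound: single dose / Timing: static 4 h at 37 °C with compound, 1 h detection / Measured by: adenylate kinase release luminescence / Read-out: lysis from increased AK signal / Benchmarks: Clomiphene as positive lysis control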
Wnt act: activates Wnt/beta-catenin signaling in a reporter cell assay. AID 743398. activator, plate reader. activation, % at 9.35 µM. hit rate 1.2% among 300,000; in the data active = activation above about 30%, passing the limit was not always enough;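 also: 0% = neutral control wells and 100% = positive control wells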
MITF TRPM1 HTS: MITF TRPM1 promoter activation in melanoma cells; activation, % at 12.5 µM; hit rate 0.75% among 300,000; SK-MEL-5 TRPM1-promoter luciferase, 24 h; % of positive control, neutral wells = 0; AID 588334;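 active = mean activation of at least 80% with every replicate also reaching 80%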;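 also: 0% = neutral control wells and 100% = parthenolide positive control wells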
PGC1a acetyl inh: modulators of PGC1a acetylation; hit rate 0.17% among 350,000; inhibition, % at 15.6 µM; U2OS PGC1a acetylation, AlphaScreen anti-acetyl-lysine; with virally co-expressed GCN5 acetyltransferase;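 active = every replicate shows inhibition of at least 40%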;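 also: 0% = neutral control wells and 100% = positive control wells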
An asterisk follows results filed as active; u = inconclusive; x = not tested or not shown. Only some compounds are listed: those with a hit (about 1.5% of all), similar ones and a draw of the others.

SMILES	Cneo AK release	Wnt act	MITF TRPM1 HTS	PGC1a acetyl inh
CCOC(=O)C1CCCN(C(=O)CCc2nnc(-c3ccc(C(C)=O)s3)o2)C1 (configuration not stated)	1	41*	68	12
O=C(NCCc1ccccc1)c1n[nH]c2ccccc12	11	52*	63	0
Cc1ccc2nc(-c3ccc(NC(=S)NCC(C)(C)CN(C)C)cc3)sc2c1	x	56*	14	-27
COc1cccc(-c2csc(NC(C)=O)n2)c1	5	x	83*	-4
O=C(CSc1nc2ccc(Cl)cc2[nH]1)c1cccs1	x	37*	54	x
C[C@H]1CN([C@@H](C)CO)C(=O)Cc2cc(NS(=O)(=O)c3ccc(F)cc3)ccc2O[C@H]1CN(C)S(=O)(=O)c1ccc(F)cc1	100*	x	x	3
Cc1ccc(NC(=O)N2CCc3ccccc3C2)cc1C	0	u	95*	-4
O=c1[nH]c(-c2ccc(O)cc2)nc2scc(-c3cccs3)c12	-4	-3	114*	-9
CC=Cc1ccc2n(c1=O)C[C@@H]1N[C@H]2[C@H](C(=O)NC2CCCCC2)[C@H]1CO (mixture of isomers)	45	x	x	x
Cc1ccc(SCCSc2nc(C)cc(=O)[nH]2)cc1	-1	34*	53	x
O=C(C1CCOCC1)N1CC(=O)N2[C@@H](CO)[C@H](c3ccc(/C=C/c4ccccc4)cc3)[C@@H]2C1	x	x	x	5
Fc1cccc(CN2C[C@@H]3N[C@H](C2)C3c2ccc(-c3cncnc3)cc2)c1 (some centres not stated)	x	x	x	2
O=C(Nc1ccc(F)c(F)c1)c1ccc2c(c1)OCO2	-1	x	85*	17
COc1cccc(CNC(=O)C[C@@H]2CC[C@H](NC(=O)C3CCC3)[C@@H](CO)O2)c1	-3	x	x	1
Cc1cc(OCC(=O)N(C)C2CCCCC2)ccc1Cl	0	60*	39	1
C[C@@H]1CN([C@@H](C)CO)C(=O)c2cccc(NS(C)(=O)=O)c2O[C@@H]1CN(C)C(=O)Nc1ccc2c(c1)OCO2	88*	x	x	-3
Cc1ccn2cc(-c3cccc(NC(=O)c4ccccc4)c3)nc2c1	x	17	105*	x
Cc1cc(NC(=O)c2ccccc2)sc1C	-7	54*	28	2
CCNC(=O)C[C@@H]1CC[C@H]2[C@@H](COc3ccc(NC(=O)C4CCOCC4)cc3C(=O)N2C)O1	51	x	x	10
N#C/C(=C/c1ccco1)c1nc2ccccc2s1	-1	51*	5	8
COc1cccc(-c2cn(CC[C@@H]3CC[C@H](NC(=O)CC4CC4)[C@@H](CO)O3)nn2)c1	1	x	x	-14
Cc1nc(NC(=O)/C=C/c2ccccc2)n[nH]1	3	39*	-58	-14
CCCNC(=O)N(C)C[C@@H]1Oc2cc(-c3ccncc3)ccc2S(=O)(=O)N([C@@H](C)CO)C[C@H]1C	3	x	x	-1
COc1ccc(NC(=O)Nc2ccc3c(c2)C(=O)N([C@@H](C)CO)C[C@@H](C)[C@H](CN(C)C(=O)Cc2ccccc2)OCCCC[C@H](C)O3)cc1	115*	x	x	5
CC(C)CC#Cc1ccc([C@H]2[C@H]3CN(C(=O)Cc4ccccc4)CC(=O)N3[C@H]2CO)cc1	x	x	x	6
SMILES	Cneo AK release	Wnt act	MITF TRPM1 HTS	PGC1a acetyl inh
C[C@H]1CN([C@@H](C)CO)C(=O)c2cc(-c3ccccc3)cnc2O[C@@H]1CN(C)C(=O)Nc1ccc2c(c1)OCO2	1	x	x	2
CCOC(=O)c1csc(Nc2nc3ccc(F)cc3s2)n1	0	39*	-14	-13
c1ccc(CNc2nc3ccccc3[nH]2)cc1	-2	20	83*	-19
Nc1nc(-c2cc(-c3ccccc3)no2)cs1	-2	46*	88*	-7
COc1ccc(NC(=S)N/C(=N/CS(=O)(=O)c2ccccc2)c2ccccc2)cc1	-1	37*	21	7
O=C(C[C@@H]1C[C@H]2c3cc(NC(=O)NC4CCCC4)ccc3O[C@H]2[C@@H](CO)O1)NCC1CC1	-9	x	x	4
CNC[C@H]1Oc2ccc(NS(=O)(=O)c3ccc(Cl)cc3)cc2C(=O)N([C@@H](C)CO)C[C@H]1C	10	x	x	5
C[C@@H]1CN([C@H](C)CO)C(=O)c2cccc(NC(=O)c3cnccn3)c2O[C@H]1CN(C)S(C)(=O)=O	-4	x	x	10
O=C(CSC(=S)N1CCSCC1)c1ccccc1	x	22	57	3
COc1ccccc1C#Cc1ccc2c(c1)O[C@@H](CN(C)C(C)=O)[C@@H](C)CN([C@H](C)CO)S2(=O)=O	99*	x	x	-10
COc1ccccc1-c1cn(CC[C@@H]2CC[C@H](NC(=O)CCN3CCCCC3)[C@H](CO)O2)nn1	-3	x	x	-1
